The subject of the assay is DU-145 prostate cancer cells. Nature of the assay: In vitro antiproliferation assay. Conditions: Homo sapiens, DU-145, 72 h, read-out: DU-145 (IC50, nM). The class given is cell-based. A digest of the protocol:
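DU-145 cells (ATCC) grown in medium with 10% (v/v) FBS, 50 units/ml penicillin and 50 µg/ml streptomycin at 37 °C, 5% CO2. Seeded at 5 × 10^4 cells/well, left overnight, then exposed to varying test compound concentrations for 72 h at 37 °C. A 5 mg/mL MTT solution was added for 4 h. Supernatant was removed by centrifugation and crystals dissolved in DMSO. A570 was read. IC50 came from nonlinear regression; mean ± SD, n = 3.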

On to `CC[C@@H]1C(=O)N(C)c2cnc(Nc3ccc(C(=O)N[C@H]4CC[C@H](N5CCN(CC6CC6)CC5)CC4)cc3OC)nc2N1C(C)C` [BI-6727, volasertib], for which the IC50 – broadly, the concentration needed to halve the response being measured – amounted to 4.03 ± 0.15 nM.

Source of the values: paper PMC11892073 (Journal of Enzyme Inhibition and Medicinal Chemistry, 2025).
